Activity calls are given as the source filed them. The rule behind the calls is not given here.
Columns and labels:
[1] = biological target: T1, Fructose-1,6-bisphosphatase 1 (Homo sapiens, UniProt P09467); experiment: Inhibition of human FBPase expressed in Escherichia coli BL21 (DE3) using FBP as substrate incubated for 5 mins by malachite green dye based spectrophotometry
T1 sequence (P09467 whole entry): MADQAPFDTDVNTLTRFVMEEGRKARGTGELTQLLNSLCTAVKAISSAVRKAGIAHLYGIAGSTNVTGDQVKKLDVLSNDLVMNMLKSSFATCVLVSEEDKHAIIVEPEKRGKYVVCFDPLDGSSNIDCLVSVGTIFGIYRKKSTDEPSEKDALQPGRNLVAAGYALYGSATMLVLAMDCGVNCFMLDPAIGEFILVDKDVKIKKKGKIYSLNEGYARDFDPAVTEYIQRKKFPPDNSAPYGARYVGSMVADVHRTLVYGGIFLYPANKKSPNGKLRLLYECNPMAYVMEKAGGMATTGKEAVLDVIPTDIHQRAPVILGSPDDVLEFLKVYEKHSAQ

Hepatocyte [2] = experiment: Cytotoxicity against C57BLKS rat Primary hepatocytes assessed as cell viability by measuring cellular protein level at 1 to 100 uM in presence of cAMP and Dex by bicinchoninic acid method; assay type: cell-based
How it was run: (§1)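 Primary hepatocytes isolated from rat, cultured overnight in DMEM with 10% FBS, then exposed to compounds. Cellular protein per group measured by bicinchoninic acid (BCA) method as a viability control. The same protein values serve to normalize glucose, TG and TC contents. Pathological stimulation where applicable: 1 µM dexamethasone plus 200 µM cAMP, or 25 mM glucose plus 500 nM insulin for 24 h. Means ± SEM, four independent experiments.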

Hepatocyte [3] = experiment: Inhibition of glucose production in cAMP and Dex pre-treated C57BLKS rat Primary hepatocytes at 1 uM incubated for 3 hrs by glucose assay kit method; assay type: functional, cell-based
How it was run: (§2)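 Rat primary hepatocytes cultured overnight in DMEM/10% FBS, then pretreated with compounds for 3 h in fresh medium. Switched to glucose-free DMEM with 2 mM sodium pyruvate, 20 mM sodium lactate and compound for 3 h. Medium glucose measured with a kit and normalized to BCA protein. Pathological arm adds 1 µM dexamethasone plus 200 µM cAMP for 3 h. Means ± SEM, n=4.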

Hepatocyte [4] = experiment: Cytotoxicity against C57BLKS rat Primary hepatocytes assessed as cell viability by measuring cellular protein level at 10 to 400 uM by bicinchoninic acid method; assay type: cell-based; how it was run: as §1
Hepatocyte [5] = experiment: Inhibition of glucose production in cAMP and Dex pre-treated C57BLKS rat Primary hepatocytes incubated for 3 hrs by glucose assay kit method; assay type: functional, cell-based; how it was run: as §2
Hepatocyte [6] = experiment: Inhibition of lipid accumulation in C57BLKS rat Primary hepatocytes assessed as reduction in insulin and glucose-induced TG level at 25 uM incubated for 24 hrs; assay type: functional, cell-based
How it was run: (§3)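 After overnight culture in DMEM, rat primary hepatocytes pretreated with compounds, then held in 25 mM glucose plus 500 nM insulin for 24 h to induce lipid accumulation. Triglyceride and total cholesterol measured with assay kits and normalized to BCA protein. Means ± SEM of four independent experiments.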

Hepatocyte [7] = experiment: Inhibition of glucose production in C57BLKS rat Primary hepatocytes incubated for 3 hrs by glucose assay kit method; assay type: functional, cell-based; how it was run: as §2
[8] = Cytotoxicity against C57BLKS rat Primary hepatocytes assessed as cell viability incubated for 6 hrs by SRB assay; assay type: cell-based, Hepatocyte; details: read-out: Activity
How it was run: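 Rat primary hepatocytes under physiological conditions exposed to compounds for 6 h. Viability read by sulforhodamine B staining. Means ± SEM of four independent experiments.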

Hepatocyte [9] = experiment: Inhibition of lipid accumulation in C57BLKS rat Primary hepatocytes assessed as reduction in insulin and glucose-induced TG level at 100 uM incubated for 24 hrs; assay type: functional, cell-based; how it was run: as §3
Hepatocyte [10] = experiment: Inhibition of glucose production in C57BLKS rat Primary hepatocytes at 400 uM incubated for 3 hrs by glucose assay kit method relative to control; assay type: functional; how it was run: as §2
Hepatocyte [11] = experiment: Inhibition of lipid accumulation in C57BLKS rat Primary hepatocytes assessed as reduction in insulin and glucose-induced TC level incubated for 24 hrs; assay type: functional, cell-based; how it was run: as §3
Hepatocyte [12] = experiment: Cytotoxicity against C57BLKS rat Primary hepatocytes assessed as cell viability by measuring cellular protein level at 10 to 100 uM in presence of insulin and glucose by bicinchoninic acid method; assay type: cell-based; how it was run: as §1
Hepatocyte [13] = experiment: Inhibition of lipid accumulation in C57BLKS rat Primary hepatocytes assessed as reduction in insulin and glucose-induced TC level at 25 uM incubated for 24 hrs; assay type: functional, cell-based; how it was run: as §3
[14] = biological target: T2, Fructose-1,6-bisphosphatase 1 (Homo sapiens) (UniProt P09467); experiment: Inhibition of human FBPase expressed in Escherichia coli BL21 (DE3) at 500 uM using FBP as substrate incubated for 5 mins by malachite green dye based spectrophotometry relative to control
T2 sequence (whole entry): T1 sequence (P09467 whole entry)

Compound: CCOC(=O)C(C)(C)Oc1ccc(Br)c(/C=C/[N+](=O)[O-])c1
- IC50 [1]: 0.79 µM

Compound: CCOC(=O)C(C)(C)Oc1cc(/C=C/[N+](=O)[O-])ccc1Cl
- IC50 [1]: 0.83 µM

Compound: CCOC(=O)C(C)(C)Oc1cc(/C=C/[N+](=O)[O-])ccc1OC(F)F
- IC50 [1]: 1.6 µM

Compound: Nc1ncnc2c1ncn2[C@@H]1O[C@H](COP(=O)(O)O)[C@@H](O)[C@H]1O [ADENOSINE PHOSPHATE]
- IC50 [1]: 2.3 µM

Compound: CCOC(=O)C(C)(C)Oc1ccc(Cl)cc1/C=C/[N+](=O)[O-]
- Activity (Hepatocyte [2]): Non-Toxic
- IC50 [1]: 8.2 µM
- inhibition (Hepatocyte [3]): Active
- Activity (Hepatocyte [4]): Non-Toxic
- inhibition (Hepatocyte [5]): Dose-dependent effect
- inhibition (Hepatocyte [6]): Active
- inhibition (Hepatocyte [7]): Dose-dependent effect
- viability at 6 h [8]: > 80%
- inhibition (Hepatocyte [9]): inactive
- inhibition at 400 µM (Hepatocyte [10]): 90%
- inhibition (Hepatocyte [11]): Dose-dependent effect
- Activity (Hepatocyte [12]): Non-Toxic
- inhibition (Hepatocyte [13]): Active

Compound: CCOC(=O)C(C)(C)Oc1ccc(/C=C/[N+](=O)[O-])cc1
- IC50 [1]: 3.1 µM

Compound: CCOC(=O)C(C)(C)Oc1cccc(/C=C/[N+](=O)[O-])c1
- IC50 [1]: 1 µM

Compound: CCOC(=O)C(C)(C)Oc1ccc(/C=C/[N+](=O)[O-])cc1Cl
- IC50 [1]: 1.6 µM

Compound: CCOC(=O)C(C)(C)Oc1ccc(/C=C/[N+](=O)[O-])c(Cl)c1
- IC50 [1]: 1.8 µM

Compound: COC(=O)/C=C/C(=O)OC
- inhibition [14]: 22%

Compound: C=CC(=O)Nc1ccccc1
- inhibition [14]: 17%

Compound: O=C/C=C/c1ccccc1
- inhibition [14]: 15%

Compound: CCOC(=O)C(C)(C)Oc1ccc(F)cc1/C=C/[N+](=O)[O-]
- IC50 [1]: 7 µM

Compound: CCOC(=O)C(C)(C)Oc1ccccc1/C=C/[N+](=O)[O-]
- IC50 [1]: 2.7 µM

Compound: c1ccc(C2CO2)cc1 (configuration not stated)
- inhibition [14]: 31%

Compound: C=C(CC)C(=O)c1ccc(OCC(=O)O)c(Cl)c1Cl
- inhibition [14]: 56%

Compound: O=[N+]([O-])/C=C/c1ccccc1 [(2-NITROVINYL)BENZENE]
- IC50 [1]: 3.5 µM

Compound: O=C1C=CCC1
- inhibition [14]: 29%

Compound: CC(=O)C=O
- inhibition [14]: 19%

Compound: O=C(O)/C=C/C(=O)O
- inhibition [14]: 9.5%

Compound: CCOC(=O)C(C)(C)Oc1ccc(Cl)c(/C=C/[N+](=O)[O-])c1
- Activity (Hepatocyte [2]): Non-Toxic
- IC50 [1]: 2.9 µM
- inhibition (Hepatocyte [3]): Active
- Activity (Hepatocyte [4]): Non-Toxic
- inhibition (Hepatocyte [5]): Dose-dependent effect
- inhibition (Hepatocyte [6]): Active
- inhibition (Hepatocyte [7]): Dose-dependent effect
- viability at 6 h [8]: > 80%
- inhibition (Hepatocyte [9]): inactive
- inhibition at 400 µM (Hepatocyte [10]): 90%
- inhibition (Hepatocyte [11]): Dose-dependent effect
- Activity (Hepatocyte [12]): Non-Toxic
- inhibition (Hepatocyte [13]): Active

Compound: S=C=NCc1ccccc1
- inhibition [14]: 4.1%

Compound: CCCCCCCC/C=C(\CCCCCCCC(=O)O)[N+](=O)[O-] [NITROLEIC ACID]
- IC50 [1]: 58 µM
